# Screening results: PubChem, Johns Hopkins Ion Channel Center
# MrgX1 antagonist: human MrgX1 receptor antagonism, primary screen. AID 588676. Q96LB2. 310,000 tested, 1.3% active. B-score at 10 µM. MRGX1-HEK293 calcium flux, Fluo-4, BAM8-22 antagonism; active compounds read low;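 active means calcium-response B-score plate-corrected more than 3 library SD below zero, starting fluorescence within 5 deviations, no agonist response on first addition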;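 further: peak minus trough fluorescence over baseline after final BAM8-22 challenge near maximal dose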
# Target sequence (Q96LB2 whole entry, looked up): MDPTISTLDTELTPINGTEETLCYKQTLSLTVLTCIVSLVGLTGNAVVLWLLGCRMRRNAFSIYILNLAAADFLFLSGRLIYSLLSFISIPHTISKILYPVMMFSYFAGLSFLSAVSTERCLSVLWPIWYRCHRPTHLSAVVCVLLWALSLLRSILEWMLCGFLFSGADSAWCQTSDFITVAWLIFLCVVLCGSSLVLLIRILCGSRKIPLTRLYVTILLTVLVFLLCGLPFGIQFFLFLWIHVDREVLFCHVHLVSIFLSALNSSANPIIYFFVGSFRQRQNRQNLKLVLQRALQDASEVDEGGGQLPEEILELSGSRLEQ
# Kir21 inh: blocks the mouse Kir2.1 inward-rectifier potassium channel. 310,000 tested, 0.85% active. B-score at 10 µM. P35561. HEK293-Kir2.1, FluxOR thallium flux fluorescence; active compounds read low;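 active means fluorescence ratio B-score at or below minus 3 SD of library scores, with starting-brightness B-score within 2 SD, cut at about -4.2 in these data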;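 further: channel flux triggered by added potassium and thallium sulfate stimulus; B-score of peak minus minimum fluorescence over baseline after thallium stimulus; more negative B-score means stronger Kir2.1 block with less thallium influx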
# MrgX1 ag: human MrgX1 receptor agonism, primary screen. 310,000 tested, 0.44% active. MrgX1-HEK293 cells, Fluo-4 calcium fluorescence, agonist mode; active compounds read high. B-score at 10 µM. Q96LB2;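 active means calcium response B-score plate-corrected fluorescence ratio at least 3 library SD, with starting fluorescence B-score inside 5 SD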
#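 Material – MrgX1-expressing HEK293 cells · Input – 15,000 cells seeded per well · Dosing – compound as first of three additions · Times – overnight seeding, then 1 h dark dye loading · Measured by – kinetic Fluo-4 NW fluorescence of intracellular calcium · Read-out – B-scored fluorescence response ratio · Benchmarks – positive and negative control wells on each plate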
# MrgX1 allo act: allosterically activates human MrgX1 receptor signaling | Q96LB2 | MrgX1-HEK293, Fluo-4 calcium flux, FDSS; active compounds read high | B-score at 10 µM | 310,000 tested, 0.63% active;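 active means plate-corrected calcium response at least 3 library SD above typical, normal starting fluorescence, not activating the receptor alone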;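 further: compound read alongside a low EC10 to EC30 dose of BAM8-22 agonist; peak minus trough fluorescence over baseline measured at the second addition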
# RGS4 block: inhibitors of human RGS4. HEK293 M3R/RGS4 inducible, Fluo-4 calcium flux; active compounds read high; triggered by carbachol at its EC20. B-score at 10 µM. 310,000 tested, 0.45% active;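 active means B-score, a plate-corrected calcium signal, over three deviations above library mean, with baseline fluorescence within five deviations of library mean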;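 further: RGS4 expression induced by doxycycline in cells with stable M3 receptor; B-score is computed from the integrated fluorescence ratio over baseline after carbachol; higher B-score means a larger calcium signal and so more RGS4 inhibition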
# Target sequence (P49798 whole entry, looked up): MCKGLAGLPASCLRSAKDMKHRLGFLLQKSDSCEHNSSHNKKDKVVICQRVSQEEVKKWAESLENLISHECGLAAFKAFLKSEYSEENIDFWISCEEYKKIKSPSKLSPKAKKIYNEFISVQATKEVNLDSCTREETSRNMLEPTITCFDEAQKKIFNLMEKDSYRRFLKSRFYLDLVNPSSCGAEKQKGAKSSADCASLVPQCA
# RGS4 act: potentiators or activators of RGS4. HEK293 M3R/inducible RGS4, carbachol calcium flux Fluo4; active compounds read low. B-score at 10 µM. 310,000 tested, 0.92% active. AID 463111;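 active means B-score of the integrated calcium signal more than 4 SD below the library mean, with starting fluorescence not abnormally high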;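 further: negative B-score means reduced calcium response which marks RGS4 activation or potentiation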
#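 test system = M3R-expressing HEK293 line, RGS4 induced by doxycycline | probe or stimulus = carbachol at ECmax as muscarinic agonist stimulus | timing = dye loading 30 min 37 °C, buffer rest 30 min RT | signal = calcium dye Fluo4 fluorescence | evaluation = B score from integrated fluorescence ratio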
# MrgX1 ag confirm: confirmation of human MrgX1 receptor agonists. AID 602412. 600 tested, 78% active. activation, % at 10 µM. shares compounds with MrgX1 ag. MrgX1-HEK293, Fluo-4 calcium fluorescence, FDSS;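 active means calcium signal rise, corrected for plate position, at least 3 library SD high, with starting brightness within 5 such deviations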
# HEK293 Ca flux: counter-screen for MrgX1 antagonists: effect in parental HEK293 cells. fluorescence ratio F(max-min)/F0 at 10 µM. shares compounds with MrgX1 antagonist. Fluo-4 calcium fluorescence, FDSS. 4,000 tested, 2% active;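 active means duplicate-averaged calcium fluorescence ratio at least three times the standard deviation of buffer wells, a nonspecific response in parental cells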
# HEK293 Ca counter: activity in parental HEK293 cells without MrgX1 | parental HEK293 calcium flux, Fluo-4 fluorescence ratio; active compounds read high | fluorescence ratio F(max-min)/F0 at 10 µM | 4,000 tested, 0.4% active | shares compounds with MrgX1 antagonist | AID 624114;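 active means calcium fluorescence ratio, averaged over duplicates, at least 3 SD of the buffer-well ratio, meaning a nonspecific response in receptor-free cells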;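 further: untransfected parental HEK293 lacking MrgX1 used as counterscreen for MrgX1 allosteric activators; fluorescence change taken during the second addition on a kinetic imager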
# HEK293 Ca cntr2: activity in parental HEK293 cells lacking MrgX1 receptor; shares compounds with MrgX1 antagonist; Fluo-4 calcium fluorescence (FDSS); active compounds read high; fluorescence ratio F(max-min)/F0 at 10 µM; 4,000 tested, 8.7% active; AID 624115;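 active means calcium fluorescence ratio at least three times the spread of buffer wells, meaning a non-specific response in parental cells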
# * hit, by the source's call; i = inactive; . = no result given. This is a sample that favours compounds with a hit; in the whole collection about 4.1% have one here.
SMILES,MrgX1 antagonist,Kir21 inh,MrgX1 ag,MrgX1 allo act,RGS4 block,RGS4 act,MrgX1 ag confirm,HEK293 Ca flux,HEK293 Ca counter,HEK293 Ca cntr2
CCCCS(=O)(=O)Nc1ccc2c(c1)ncn2C1CCCCC1,i,-1.5,35*,i,i,i,214%*,i,i,51*
O=C(NC(=S)NNC(=O)c1ccccc1O)c1cccs1,i,-0.82,132*,i,i,i,358%*,i,i,71*
Cc1ccc(CNc2ccc3c(c2)ncn3C(C)C)cc1,i,-0.38,33*,i,i,i,352%*,i,i,80*
c1ccc(C2Nc3ccccc3-c3nc4ccccc4n32)cc1 (centres undefined),i,-2.1,i,i,i,i,.,.,.,.
COc1ccc(OCCn2c(N)nc3ccccc32)cc1,i,-3.6,30*,i,i,i,153%*,i,i,i
Cc1ccc(C(=O)NC(=S)NNC(=O)c2ccccc2[N+](=O)[O-])cc1,i,0.37,77*,i,i,i,413%*,i,i,78*
CC(C)C[C@H]1CN=C(Nc2ccccc2)N1CCc1ccc(F)cc1,i,.,120*,i,.,.,575%*,i,i,106*
C=CCNc1nc2ccccc2nc1NS(=O)(=O)c1cccc(C)c1,i,-0.67,i,i,i,i,.,.,.,.
Cn1c(=O)c2c(nc(N3CCCCC3)n2CC(O)COc2ccccc2)n(C)c1=O (centres undefined),i,0.33,i,i,i,i,.,.,.,.
O=C(NNC(=S)NC(=O)c1ccccc1[N+](=O)[O-])c1ccc(Cl)cc1Cl,i,0.3,71*,i,i,i,218%*,i,i,i
O=C(Nc1cccc(N2C(=O)C3CCCCC3C2=O)c1)c1ccccc1 (centres undefined),i,1.5,i,i,i,i,.,.,.,.
O=C(CCCn1c(=O)oc2ccccc21)N1CCc2ccccc2C1,i,-0.33,i,i,i,i,.,.,.,.
Cc1[nH]n(-c2ccc(Cl)cc2)c(=O)c1C(=O)c1ccccc1,i,0.97,40*,i,i,i,82%*,i,i,i
COCCn1c(=O)[nH]c2cc(C(=O)NCc3ccccc3)ccc2c1=O,i,-0.13,i,i,i,i,.,.,.,.
O=C(Nc1ccc2oc(-c3ccccc3Cl)nc2c1)c1ncn[nH]1,i,0.05,55*,i,i,i,i,i,i,i
CC1=C(C(=O)OCc2ccccc2)C(c2cccc([N+](=O)[O-])c2)NC(=O)N1 (centres undefined),i,0.99,i,i,i,i,.,.,.,.
Clc1cccc(-c2ccc(C=Nc3ccc(N4CCOCC4)cc3)o2)c1,i,1.7,i,i,i,i,.,.,.,.
CC(/C=C/c1ccccc1)=N/NC(=O)CCC(=O)Nc1ccccc1C,i,1.7,i,i,i,i,.,.,.,.
Cc1ccc(C=Nc2ccccc2C(N)=O)o1,i,-0.38,i,i,i,i,.,.,.,.
COCCCNC(=O)/C=C1\Sc2ccccc2N(Cc2ccccc2F)C1=O,i,0.12,i,i,i,i,.,.,.,.
CC(C)CN(CC(C)C)S(=O)(=O)c1cc([N+](=O)[O-])ccc1N1CCCCCC1,i,-2.2,i,i,i,i,.,.,.,.
CC(C)CCNc1nc(-c2ccco2)c2c(c1C#N)CCCC2,i,-0.15,27*,i,i,i,i,i,i,i
CC(C)(C)c1ccc(S(=O)(=O)/N=C2\C=C(NS(=O)(=O)c3ccccc3)C(=O)c3ccccc32)cc1,i,-1.9,27*,i,i,i,80%*,i,i,57*
Cc1cc(N2CCC(C)CC2)nc(NCc2ccccc2)n1,i,-13*,46*,i,i,-7*,148%*,i,i,i
Cc1ccc(S(=O)(=O)Nc2c(C)nn(C)c2C)cc1C,i,0.75,i,i,i,i,.,.,.,.
SMILES,MrgX1 antagonist,Kir21 inh,MrgX1 ag,MrgX1 allo act,RGS4 block,RGS4 act,MrgX1 ag confirm,HEK293 Ca flux,HEK293 Ca counter,HEK293 Ca cntr2
Fc1ccccc1CSc1nncn1NC/C=C/c1ccccc1,i,-1,i,i,i,i,.,.,.,.
CCOC(=O)c1cnc2c(OC)cccc2c1N1CC(C)CC(C)C1 (centres undefined),i,0.32,28*,i,i,i,i,i,i,i
CCCc1cc(=O)oc2cc(C)c(CN3CCCC3)c(O)c12,i,-0.97,i,i,i,i,.,.,.,.
COc1ccc2c(c1)cc1n2CCN=C1N,i,0.77,31*,i,i,i,138%*,i,i,i
CC(CN1CCOCC1)OC(=O)c1ccc2c(c1)OCCO2 (centres undefined),i,1.5,i,i,i,i,.,.,.,.
C[n+]1ccc(C(=O)Nc2ccccc2Cl)cc1,i,-0.13,i,i,i,i,.,.,.,.
O=C(CCl)Nc1cccc(S(=O)(=O)N2CCCCCC2)c1,i,0.61,42*,i,i,i,165%*,i,i,i
COCc1cc(C)nc(N2CCN(Cc3ccccc3)CC2)c1C#N,i,-0.46,i,i,i,i,.,.,.,.
CCOC(=O)CSc1nc(-c2ccncc2)ccc1C#N,i,-0.75,29*,i,i,i,150%*,i,i,i
COc1ccccc1C(=O)NNC(=S)NC(=O)c1cccs1,i,-0.02,80*,i,i,i,476%*,i,i,111*
CCCS(=O)(=O)N1CCC(C(=O)NCCCOC(C)C)CC1,i,0.45,i,i,i,i,.,.,.,.
CC(=O)Nc1ccc(C(=O)N2CCc3cc4c(cc3C2C)OCCCO4)cc1 (centres undefined),i,1.8,i,i,i,i,.,.,.,.
COc1ccc(NC2CCCN(C(=O)CCc3scnc3C)C2)cc1 (centres undefined),i,-0.22,i,i,i,i,.,.,.,.
